Measured values as given in ChEMBL document CHEMBL2203199, “Heterocycle-functional gramine analogues: solvent- and catalyst-free synthesis and their inhibition activities against cell proliferation” (Eur J Med Chem, 2012).
≈ marks a conversion by molar mass, not a printed value. Calls of active or inactive are those of the source. The calls are words filed in the database; no cut-off is given here.

Legend:
NCI-H460 [1] = assay: Cytotoxicity against human NCI-H460 cells assessed as change in cell morphology at 20 ug/mL after 48 hrs by inverted microscopy; type: functional, cell-based
SGC-7901 [2] = assay: Cytotoxicity against human SGC7901 cells after 72 hrs by MTT assay; type: functional, cell-based; settings: for IC50: Homo sapiens, SGC-7901, 72 h
Procedure, shortened: (§1)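 Cells seeded at 2 × 10⁴ per well and grown to subconfluence before treatment. MTT (5 mg/mL stock in PBS) added, then 4 h incubation for formazan formation. Formazan dissolved in DMSO and absorbance read at 570 nm. IC50 determined from concentration-dependent inhibition. Assays run in triplicate across three independent experiments, reported as mean ± S.D.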

SGC-7901 [3] = assay: Cytotoxicity against human SGC7901 cells assessed as growth inhibition at 40 ug/mL after 72 hrs by MTT assay; type: functional; settings: SGC-7901, 72 h, read-out: GI
Procedure, shortened: (§2)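 Growth inhibition by MTT after seeding at 2 × 10⁴ cells per well and growth to subconfluence, with 5-FU as positive control. MTT stock 5 mg/mL in PBS, 4 h formazan formation, then DMSO solubilisation and A570 read. Triplicate wells, three independent experiments, mean ± S.D.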

HepG2 [4] = assay: Cytotoxicity against human HepG2 cells assessed as growth inhibition at 40 ug/mL after 72 hrs by MTT assay; type: functional; settings: HepG2, 72 h, read-out: GI; procedure, shortened: as §2
SGC-7901 [5] = assay: Cytotoxicity against human SGC7901 cells assessed as change in cell morphology at 20 ug/mL after 48 hrs by inverted microscopy; type: functional, cell-based
BGC-823 [6] = assay: Cytotoxicity against human BGC823 cells assessed as growth inhibition at 40 ug/mL after 72 hrs by MTT assay; type: functional; settings: BGC-823, 72 h, read-out: GI; procedure, shortened: as §2
NCI-H460 [7] = assay: Cytotoxicity against human NCI-H460 cells assessed as growth inhibition at 40 ug/mL after 72 hrs by MTT assay; type: functional; settings: NCI-H460, 72 h, read-out: GI; procedure, shortened: as §2
BGC-823 [8] = assay: Cytotoxicity against human BGC823 cells after 72 hrs by MTT assay; type: functional, cell-based; settings: for IC50: Homo sapiens, BGC-823, 72 h; procedure, shortened: as §1
HepG2 [9] = assay: Cytotoxicity against human HepG2 cells after 72 hrs by MTT assay; type: functional, cell-based; settings: for IC50: Homo sapiens, HepG2, 72 h; procedure, shortened: as §1
NCI-H460 [10] = assay: Cytotoxicity against human NCI-H460 cells after 72 hrs by MTT assay; type: functional, cell-based; settings: for IC50: Homo sapiens, NCI-H460, 72 h; procedure, shortened: as §1

Row | SMILES | Activity (NCI-H460 [1]) | IC50 (SGC-7901 [2]) [mg/L] | inhibition of growth at 40 µg/mL (SGC-7901 [3]) [%] | inhibition of growth at 40 µg/mL (HepG2 [4]) [%] | Activity (SGC-7901 [5]) | inhibition of growth at 40 µg/mL (BGC-823 [6]) [%] | inhibition of growth at 40 µg/mL (NCI-H460 [7]) [%] | IC50 (BGC-823 [8]) [mg/L] | IC50 (HepG2 [9]) [mg/L] | IC50 (NCI-H460 [10]) [mg/L] | Activity (BGC-823 [8]) | Activity (HepG2 [9]) | growth inhibition (GI) (SGC-7901 [2]) [%] | growth inhibition (GI) (BGC-823 [8]) [%] | growth inhibition (GI) (HepG2 [9]) [%] | growth inhibition (GI) (NCI-H460 [10]) [%]
1 | Clc1ccccc1C(Nc1ccccn1)c1c[nH]c2ccccc12 (centres undefined) | Active | 14.9 (≈ 44.6 µM) | 71.4 | 71.4 | Active | 71.4 | 71.4 | 22.7 (≈ 68 µM) | 13.1 (≈ 39.2 µM) | 12.2 (≈ 36.5 µM) |  |  |  |  |  | 
2 | Fc1ccc(C(c2c[nH]c3ccccc23)n2cccn2)cc1 (centres undefined) | Active | 8.5 (≈ 29.2 µM) |  |  | Active |  |  | 5.7 (≈ 19.6 µM) | 8 (≈ 27.5 µM) | 8.5 (≈ 29.2 µM) | Dose-dependent effect | Dose-dependent effect |  |  |  | 
3 | Cn1cc(C(Nc2ccccn2)c2ccc(C(F)(F)F)cc2)c2ccccc21 (centres undefined) |  | 13.8 (≈ 36.2 µM) | 71.4 | 71.4 |  | 71.4 | 71.4 | 16.8 (≈ 44 µM) | 12.9 (≈ 33.8 µM) | 16 (≈ 42 µM) |  |  |  |  |  | 
4 | O=c1[nH]cc(F)c(=O)[nH]1 [FLUOROURACIL] |  | 8.7 (≈ 66.9 µM) |  |  |  |  |  | 8.2 (≈ 63 µM) | 9.3 (≈ 71.5 µM) | 7.2 (≈ 55.4 µM) | Dose-dependent effect | Dose-dependent effect | 66.8 | 66.8 | 66.8 | 66.8
5 | Fc1ccccc1C(Nc1nc2ccccc2s1)c1c[nH]c2ccccc12 (centres undefined) |  | 9.4 (≈ 25.2 µM) |  |  |  |  |  | 8.1 (≈ 21.7 µM) | 7 (≈ 18.7 µM) | 12.1 (≈ 32.4 µM) | Dose-dependent effect | Dose-dependent effect |  |  |  | 
6 | Clc1ccc(C(Nc2ccccn2)c2c[nH]c3ccccc23)cc1 (centres undefined) |  | 19.2 (≈ 57.5 µM) | 71.4 | 71.4 |  | 71.4 | 71.4 | 22.8 (≈ 68.3 µM) | 18.6 (≈ 55.7 µM) | 17.4 (≈ 52.1 µM) |  |  |  |  |  | 
7 | Cn1cc(C(Nc2nc3ccccc3s2)c2ccccc2F)c2ccccc21 (centres undefined) |  | > 100 |  |  |  |  |  | > 100 | > 100 | > 100 |  |  |  |  |  | 
8 | Fc1ccc(C(c2c[nH]c3ccccc23)n2cncn2)cc1 (centres undefined) |  | 8.2 (≈ 28.1 µM) |  |  |  |  |  | 10.3 (≈ 35.2 µM) | 8.4 (≈ 28.7 µM) | 10.7 (≈ 36.6 µM) | Dose-dependent effect | Dose-dependent effect |  |  |  | 
9 | Cn1cc(C(Nc2ccccn2)c2ccccc2F)c2ccccc21 (centres undefined) |  | 86.2 (≈ 260 µM) |  |  |  |  |  | 64.2 (≈ 194 µM) | 43.2 (≈ 130 µM) | 92.6 (≈ 279 µM) |  |  |  |  |  | 
10 | c1ccc(NC(c2ccncc2)c2c[nH]c3ccccc23)nc1 (centres undefined) |  | > 100 |  |  |  |  |  | > 100 | > 100 | > 100 |  |  |  |  |  | 
11 | Cn1cc(C(Nc2ccccn2)c2ccc(F)cc2)c2ccccc21 (centres undefined) |  | 51.9 (≈ 157 µM) |  |  |  |  |  | 51.6 (≈ 156 µM) | 38.6 (≈ 116 µM) | 49.1 (≈ 148 µM) |  |  |  |  |  | 
12 | Clc1ccccc1C(Nc1nc2ccccc2s1)c1c[nH]c2ccccc12 (centres undefined) | Active | 10.5 (≈ 26.9 µM) |  |  | Active |  |  | 8.1 (≈ 20.8 µM) | 9 (≈ 23.1 µM) | 13.2 (≈ 33.9 µM) |  |  |  |  |  | 
13 | Cn1cc(C(Nc2ccccn2)c2ccc(Cl)cc2)c2ccccc21 (centres undefined) |  | 25 (≈ 71.9 µM) | 70.8 | 73.6 |  |  |  | 30.8 (≈ 88.5 µM) | 25.5 (≈ 73.3 µM) | 32.1 (≈ 92.3 µM) |  |  |  |  |  | 
14 | c1ccc(NC(c2ccccn2)c2c[nH]c3ccccc23)nc1 (centres undefined) |  | 51.4 (≈ 171 µM) |  |  |  |  |  | 46.9 (≈ 156 µM) | > 100 | > 100 |  |  |  |  |  | 
15 | Cn1cc(C(Nc2ccccn2)c2ccccn2)c2ccccc21 (centres undefined) |  | > 100 |  |  |  |  |  | > 100 | > 100 | > 100 |  |  |  |  |  | 
16 | Cn1cc(C(Nc2ccccn2)c2ccccc2Cl)c2ccccc21 (centres undefined) |  | 27.1 (≈ 77.9 µM) |  |  |  |  |  | 39.2 (≈ 113 µM) | 26.5 (≈ 76.2 µM) | 66.7 (≈ 192 µM) |  |  |  |  |  | 
17 | Fc1ccccc1C(Nc1ccccn1)c1c[nH]c2ccccc12 (centres undefined) |  | 24.5 (≈ 77.2 µM) | 71.4 | 71.4 |  | 71.4 | 71.4 | 37.6 (≈ 118 µM) | 28.7 (≈ 90.4 µM) | 24.9 (≈ 78.5 µM) |  |  |  |  |  | 
18 | Fc1ccc(C(Nc2ccccn2)c2c[nH]c3ccccc23)cc1 (centres undefined) |  | 21.5 (≈ 67.7 µM) | 71.4 | 71.4 |  | 71.4 | 71.4 | 21.8 (≈ 68.7 µM) | 23 (≈ 72.5 µM) | 24 (≈ 75.6 µM) |  |  |  |  |  | 
19 | c1ccc(C(Nc2ccccn2)c2c[nH]c3ccccc23)cc1 (centres undefined) |  | 24.9 (≈ 83.2 µM) |  |  |  |  |  | 29.4 (≈ 98.2 µM) | 27.6 (≈ 92.2 µM) | 35.3 (≈ 118 µM) |  |  |  |  |  | 
20 | FC(F)(F)c1ccc(C(Nc2ccccn2)c2c[nH]c3ccccc23)cc1 (centres undefined) | Active | 13.5 (≈ 36.7 µM) | 71.4 | 71.4 | Active | 71.4 | 71.4 | 10.1 (≈ 27.5 µM) | 12.1 (≈ 32.9 µM) | 8.6 (≈ 23.4 µM) |  |  |  |  |  | 
21 | CN(C)Cc1c[nH]c2ccccc12 [GRAMINE] |  | 77.3 (≈ 444 µM) |  |  |  |  |  | 62.8 (≈ 360 µM) | > 100 | 74.5 (≈ 428 µM) |  |  |  |  |  | 
22 | Cn1cc(C(Nc2ccccn2)c2ccncc2)c2ccccc21 (centres undefined) |  | 37.9 (≈ 121 µM) |  |  |  |  |  | 47.1 (≈ 150 µM) | 42.5 (≈ 135 µM) | 56 (≈ 178 µM) |  |  |  |  |  | 
